Screening data (PubChem)
Compounds with a hit are over-represented: about 4.1% of the library has one in this group of screens.
hERG rescue – hERG rescue from dofetilide block, primary screen, cell-based, CHO-hERG, FluxOR thallium flux, dofetilide IC70. 310,000 tested, 0.51% active. activation (rescue from dofetilide block), less the hit threshold, % at 10 µM. Voltage-gated inwardly rectifying potassium channel KCNH2 (Homo sapiens), Q12809. dofetilide IC70 present. AID 1511, 2009;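 active means activation above the mean of controls blocked by dofetilide plus 5 SD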;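 further: thallium influx through hERG after potassium depolarization seen as dye fluorescence rise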
KCNK3 block – human KCNK3 channel inhibitors, primary screen, CHO cells, FluxOR thallium flux, B-score | AID 602410, 2012 | 340,000 tested, 0.84% active | B-score at 10 µM | FluxOR fluorescence; stronger effect = lower value;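 active means B-score under library mean minus 4 SD, starting fluorescence ratio at most library mean plus 5 SD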;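 further: more negative B-score means stronger inhibition of thallium flux through KCNK3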
Target sequence (O14649 whole entry, looked up): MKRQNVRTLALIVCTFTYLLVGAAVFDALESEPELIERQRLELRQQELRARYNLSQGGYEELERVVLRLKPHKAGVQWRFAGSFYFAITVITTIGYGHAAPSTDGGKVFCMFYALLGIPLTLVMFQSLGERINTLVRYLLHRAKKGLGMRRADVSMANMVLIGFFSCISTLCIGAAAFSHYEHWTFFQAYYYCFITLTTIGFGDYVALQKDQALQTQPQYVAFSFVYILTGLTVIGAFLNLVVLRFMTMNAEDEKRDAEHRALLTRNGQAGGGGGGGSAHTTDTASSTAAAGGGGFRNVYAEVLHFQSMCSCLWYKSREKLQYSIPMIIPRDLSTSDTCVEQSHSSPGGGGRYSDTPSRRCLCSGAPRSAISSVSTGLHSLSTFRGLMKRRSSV
Cl transport mod – KCC2 cotransporter modulators, thallium flux, primary screen, cell-based, HEK293 KCC2, FluoZin-2 fluorescence, MLSMR; Solute carrier family 12 member 5 (Homo sapiens), Q9H2X9; 190,000 tested, 2.2% active; B-score of Tl+ flux slope (higher = more flux/activation; lower = inhibition) at 10 µM; KCC2 cells, thallium flux FluoZin-2 fluorescence;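 active means thallium flux slope and its plate-corrected score both differing from the plate sample mean at a set confidence after two filtering rounds, in either direction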;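 further: slope of fluorescence scaled to starting intensity during 10 to 20 s after thallium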
KCNQ1 act – potentiators or activators of KCNQ1 channel, primary screen, cell-based, thallium flux, high-throughput. 310,000 tested, 0.35% active. B-score at 10 µM. CHO-K1 KCNQ1, thallium flux FluxOR fluorescence; stronger effect = higher value;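 active means fluorescence ratio B-score, a plate-corrected score, at least three library SD, with initial intensity B-score within 5 SD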
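Assay system: CHO-K1 cells stably expressing KCNQ1. Medium: assay buffer for compound exposure, DMSO matched across wells. Timing: 37 °C overnight plating, 90-min dark dye load, 20-min compound pretreatment. Signal: kinetic FluxOR fluorescence, 10 s baseline plus 110 s post-stimulus.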
KCNQ1 inh – inhibitors of human KCNQ1 channel, primary screen, cell-based, thallium flux, high-throughput; B-score at 10 µM; Potassium voltage-gated channel subfamily KQT member 1 (Homo sapiens), P51787; 310,000 tested, 1.3% active; CHO-K1 KCNQ1, FluxOR thallium flux fluorescence; stronger effect = higher value;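 active means compounds whose thallium flux B-score, printed positive for inhibition, exceeds three library SD while starting fluorescence stays within three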;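 further: channel opened by potassium depolarization with thallium stimulus after 20 min compound exposure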
KCNK9 block – KCNK9 potassium channel inhibitors, primary screen, HEK293 cells, thallium flux | Potassium channel subfamily K member 9 (Homo sapiens), Q9NPC2 | FluxOR thallium flux fluorescence; stronger effect = lower value | B-score at 10 µM | 310,000 tested, 1.2% active | AID 488922, 2010;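 active means ratio B-score over 3 SD below the library mean, with starting fluorescence within 5 SD of its mean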;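 further: negative B-score means less thallium flux so channel inhibition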
Target sequence (Q9NPC2 whole entry, looked up): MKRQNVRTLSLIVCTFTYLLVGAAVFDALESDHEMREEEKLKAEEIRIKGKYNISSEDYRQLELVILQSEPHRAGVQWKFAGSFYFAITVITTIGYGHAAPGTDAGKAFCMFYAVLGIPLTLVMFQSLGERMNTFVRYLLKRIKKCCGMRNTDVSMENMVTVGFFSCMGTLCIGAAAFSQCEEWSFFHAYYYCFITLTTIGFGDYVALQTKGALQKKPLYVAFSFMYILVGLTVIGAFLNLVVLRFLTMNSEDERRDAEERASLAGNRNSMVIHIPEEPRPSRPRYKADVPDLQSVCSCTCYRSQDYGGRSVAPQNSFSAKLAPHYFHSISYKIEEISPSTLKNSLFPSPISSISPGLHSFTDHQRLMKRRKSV
KCC2 secondary – KCC2 modulators in sodium-free buffer, confirmation, cell-based, HEK293 KCC2, thallium flux, secondary assay. normalised thallium flux (F/F0 slope) at 10 µM. shares compounds with Cl transport mod. AID 1713, 2009. FluoZin2 fluorescence; stronger effect = higher value. 3,700 tested, 15% active;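 active means thallium flux slope above the same plate's solvent-only control mean plus 3 SD; inconclusive means the two replicate wells disagree; inactive means no significant difference from solvent-only control wells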
KCC2 bumet counter – thallium flux persisting under bumetanide in KCC2 cells, confirmation, counter-screen for KCC2 modulator project, cell-based, HEK293 KCC2, FluoZin2, secondary assay 3; shares compounds with Cl transport mod; HEK293-KCC2 + bumetanide/ouabain; stronger effect = higher value; normalized thallium flux at 10 µM; 3,700 tested, 49% active;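 active means thallium entry rate above the same plate's blocked-transporter control wells by more than 3 SD; inconclusive means the two repeat wells disagree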;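 further: raw slope of fluorescence over initial fluorescence between 10 and 20 s after thallium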
KCC2 secondary2 – KCC2 modulators without ouabain present, confirmation, cell-based, HEK293 KCC2, thallium flux, FluoZin2, secondary assay 2; thallium flux FluoZin2 fluorescence; actives lie on both sides; F/F0 rise rate, 10–20 s post-thallium; 3,700 tested, 23% active; shares compounds with Cl transport mod; AID 1715, 2009; normalized thallium flux at 10 µM;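 active means thallium flux slope more than 3 SD above or below the plate's solvent-only control mean, mostly below; inconclusive means the two repeat wells disagreed; inactive means no significant shift from solvent-only controls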;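 further: raw slope with 0.1% DMSO as baseline and bumetanide as block control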
HEK counter1 – thallium flux modulation in parental HEK cells, confirmation, counter-screen for KCC2 modulator project, cell-based, counterscreen 1; shares compounds with Cl transport mod; HEK293 parental cells, thallium flux FluoZin2, ouabain; baseline-ratio fluorescence slope, 10–20 s after thallium; thallium flux rate (normalised fluorescence) at 10 µM; 3,700 tested, 46% active; AID 1716, 2009;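 active means thallium flux rate significantly above the same plate's solvent-only control wells, beyond their mean plus 3 SD; inconclusive means the two replicate wells gave conflicting results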
KCC2 retest ouab – KCC2 inhibitors and activators, ouabain retest, confirmation, HEK-KCC2 cells | HEK293-KCC2, thallium flux FluoZin2 fluorescence; bidirectional: low = inhibitor, high = activator | 3,700 tested, 48% active | shares compounds with Cl transport mod | raw Tl+ flux slope (below DMSO = inhibition, above = activation) at 10 µM;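 active means thallium flux slope beyond 3 SD from same-plate DMSO control mean in most replicates, usually higher, sometimes lower; inconclusive means repeat tests gave conflicting results; inactive means no significant difference from controls in most replicates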;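 further: slope of initial-normalized fluorescence between seconds 10 and 20 after thallium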
HEK counter2 – native HEK Tl+ uptake effects, second counter-screen – HEK cells, counterscreen 2, counter-screen for KCC2 modulator project, confirmation; shares compounds with Cl transport mod; HEK293 parental, thallium flux FluoZin-2 fluorescence slope; thallium flux slope at 10 µM; 3,700 tested, 33% active; AID 1718, 2009;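 active means thallium flux slope above the same plate's solvent-control mean plus 3 SD in both duplicate wells; inconclusive means duplicate wells that disagreed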;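 further: run without ouabain in cells lacking the KCC2 cotransporter; slope of fluorescence scaled to its starting value between 10 and 20 s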
* marks the source's active call; other numbers are inactive results.

Results for Cc1cc2nnc(SCC(=O)Nc3cc(S(=O)(=O)N4CCOCC4)ccc3Cl)n2c2ccccc12 ?
hERG rescue: 0; KCNK3 block: inactive; Cl transport mod: -4.7*; KCNQ1 act: inactive; KCNQ1 inh: inactive; KCNK9 block: inactive; KCC2 secondary: 0.0057; KCC2 bumet counter: inconclusive; KCC2 secondary2: 0.024*; HEK counter1: 0.0057*; KCC2 retest ouab: 0.013*; HEK counter2: 0.0082*

Results for COC(=O)C1CCN(C(=O)Nc2ccccc2)CC1 ?
hERG rescue: -9; KCNK3 block: inactive; Cl transport mod: -0.56; KCNQ1 act: inactive; KCNQ1 inh: inactive; KCNK9 block: inactive

How did CCCCC(=O)Nc1nn(CC)c2nc3c(C)cccc3cc12 do in these assays?
hERG rescue: -4; KCNK3 block: inactive; KCNQ1 act: inactive; KCNQ1 inh: inactive; KCNK9 block: inactive

What do the screens show for `CCCOc1ccc(C2=NNC(c3cccs3)=Nc3ccc(OC)cc32)cc1`?
hERG rescue: -19; KCNK3 block: inactive; Cl transport mod: 0.77; KCNQ1 act: inactive; KCNQ1 inh: inactive; KCNK9 block: inactive

What do the screens show for `O=C(O)C(Cc1ccc(OS(=O)(=O)Cc2ccccc2)cc1)NS(=O)(=O)Cc1ccccc1` (stereo not drawn)?
KCNK3 block: inactive

What do the screens show for `COc1ccc2c3c(c(=O)oc2c1OCC(N)=O)CCCC3`?
hERG rescue: -1; KCNK3 block: inactive; KCNQ1 act: inactive; KCNQ1 inh: inactive; KCNK9 block: inactive

What do the screens show for `O=C(O)CC/C(=C\c1ccc(N2CCCC2)c([N+](=O)[O-])c1)c1nc2ccccc2s1`?
hERG rescue: -12; KCNK3 block: inactive; Cl transport mod: -8.5*; KCNQ1 act: inactive; KCNQ1 inh: inactive; KCNK9 block: inactive; KCC2 secondary: 0.007; KCC2 bumet counter: 0.0046; KCC2 secondary2: 0.02*; HEK counter1: 0.0073; KCC2 retest ouab: 0.011*; HEK counter2: 0.0097

What do the screens show for `Cc1ccc(-n2[nH]c(C)c(/C=N/c3cccc(C)n3)c2=O)cc1`?
hERG rescue: -8; KCNK3 block: inactive; Cl transport mod: 4.9*; KCNQ1 act: inactive; KCNQ1 inh: inactive; KCNK9 block: inactive; KCC2 secondary: 0.0075; KCC2 bumet counter: 0.013*; KCC2 secondary2: 0.032; HEK counter1: 0.013*; KCC2 retest ouab: inconclusive; HEK counter2: 0.011

What do the screens show for `O=C(c1nn2c(C(F)(F)F)cc(-c3ccco3)nc2c1Br)N1CCCc2ccccc21`?
hERG rescue: -15; KCNK3 block: inactive; KCNQ1 act: inactive; KCNQ1 inh: inactive; KCNK9 block: inactive; KCC2 secondary: inconclusive; KCC2 bumet counter: 0.0047; KCC2 secondary2: 0.025*; HEK counter1: 0.0075; KCC2 retest ouab: inconclusive; HEK counter2: 0.011

Results for Cc1ccc(NC(=O)C2CCCN2C(=O)OCc2ccccc2)c(C)c1 (stereo not drawn) ?
hERG rescue: -5; KCNK3 block: inactive; KCNQ1 act: inactive; KCNQ1 inh: inactive; KCNK9 block: inactive

What do the screens show for `O=C(C[n+]1cc(Br)cc(Br)c1)c1cccc([N+](=O)[O-])c1`?
hERG rescue: -8; KCNK3 block: inactive; Cl transport mod: 0.29; KCNQ1 act: inactive; KCNQ1 inh: inactive; KCNK9 block: inactive

Results for CC(=O)N1c2ccc(S(=O)(=O)N3CCOCC3)cc2CC1C (stereo not drawn) ?
hERG rescue: -7; KCNK3 block: inactive; KCNQ1 act: inactive; KCNQ1 inh: inactive; KCNK9 block: inactive

How did Cc1cc(C)cc(OCC(=O)NNC(=O)c2cc3ccccc3o2)c1 do in these assays?
hERG rescue: 0; KCNK3 block: inactive; Cl transport mod: 31*; KCNQ1 act: 8*; KCNQ1 inh: inactive; KCNK9 block: inactive; KCC2 secondary: 0.019*; KCC2 bumet counter: 0.1*; KCC2 secondary2: 0.033; HEK counter1: 0.034*; KCC2 retest ouab: 0.059*; HEK counter2: 0.015*

What do the screens show for `COc1ccc(CNC(=O)[C@H](Cc2c[nH]c3ccccc23)NC(=O)[C@@H]2Cc3ccccc3CN2)cc1`?
hERG rescue: -14; KCNK3 block: inactive; KCNQ1 act: inactive; KCNQ1 inh: inactive; KCNK9 block: inactive

How did CC(C)CC(=O)NC1(C(F)(F)F)C(=O)Nc2c1c(=O)n(C)c(=O)n2C (stereo not drawn) do in these assays?
hERG rescue: -5; KCNK3 block: inactive; Cl transport mod: -3.5*; KCNQ1 act: inactive; KCNQ1 inh: inactive; KCNK9 block: inactive; KCC2 secondary: 0.0062; KCC2 bumet counter: 0.0051; KCC2 secondary2: 0.033; HEK counter1: 0.0082; KCC2 retest ouab: 0.021; HEK counter2: 0.011
